# Source: PubChem
# The list is not random: actives were taken first. Their share in the collection is about 1.3%.
# GRK2 aptamer HTS – inhibitors of human GRK2 displacing RNA aptamer; bead flow cytometry, FAM-aptamer displacement from GRK2; inhibition of aptamer binding, % at 10 µM; 330,000 compounds, 0.59% hits; AID 488847;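 active = inhibition of aptamer binding above 40%, roughly 3 SD of noise, on plates passing a quality check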;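 note: median bead fluorescence of bound FAM aptamer so fluorescent compounds give negative values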
# LANA DNA inh – blocks KSHV LANA C-terminal domain binding to DNA; MBP-C-LANA/FAM-LBS DNA binding, fluorescence polarization; inhibition, % at 9 µM; AID 504423; 340,000 compounds, 0.078% hits;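 active = highest replicate inhibition at or above 60% at 9 µM, even if other replicates fall short; inactive = all replicates below 60% inhibition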;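 note: 0% = neutral control wells and 100% = 4 µM acridine orange control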
# EBV gp42 inh – blocks Epstein-Barr virus glycoprotein 42 binding. Q1HVG2. Fluorescence polarization binding assay, mP read-out. inhibition, % (tested at 21.74 µM). 220,000 compounds, 0.42% hits; in the data active = inhibition above about 50%
# MEX-5 binding – C. elegans MEX-5 TCR-2 RNA binding activity; Q9XUB2; MEX-5/FITC-TCR2 RNA binding, fluorescence polarization; stronger effect = lower value; activity score (negative = inhibition of binding), % at 10 µM; 300,000 compounds, 0.38% hits; AID 1832;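 active = inhibition past about -25% in most replicates, and total fluorescence under double the plate's negative control median, limit read from the data; inconclusive = replicates evenly split on the limit, or fluorescence at least double controls; inactive = too little inhibition in most replicates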;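 note: 0% = DMSO and -100% = 5 µM competing unlabeled TCR2 RNA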
# T cell HTS – modulates CD8 T cell binding to vesicles | 2C CD8+ T cell-vesicle binding, flow cytometry; stronger effect = lower value | response (vesicle binding), % at 7 µM | 330,000 compounds, 0.068% hits | AID 2052;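 active = response, share of CD8 T cells binding vesicles, and their 90th percentile fluorescence all below set limits, cut at about 80% in these data, passing the limit was not always enough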;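 note: values below 100% mean blocked vesicle binding to the CD8+ T cells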
#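 Test system: purified 2C TCR transgenic mouse naive CD8+ T cells. Probe or stimulus: QL9-peptide-loaded Drosophila micro-vesicles bearing Ld, ICAM-1 and B7-1. Incubation: binding step 1.5 h, 37 °C, antibody labelling 20 min, ice. Measured by: flow cytometry of vesicle-bound cells.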
# Keap1-Nrf2 PPI – disrupts human Keap1 binding to Nrf2 peptide | Keap1 Kelch-Nrf2 peptide fluorescence polarization, 1536-well | 340,000 compounds, 0.15% hits | Q14145 | inhibition, % at 9.4 µM; in the data active = inhibition above about 12%; inconclusive = no clear call, values can overlap the other calls; inactive = below about 7.3%;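 note: human Keap1 Kelch domain with fluorescein labeled Nrf2 9mer peptide probe; 0% = neutral control wells and 100% = peptide positive control; higher means more block of Keap1 binding to Nrf2 peptide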
# Starred values were filed as active, the others as inactive; i = inactive; ? = inconclusive; . = no result given; + = active, no number.
SMILES,GRK2 aptamer HTS,LANA DNA inh,EBV gp42 inh,MEX-5 binding,T cell HTS,Keap1-Nrf2 PPI
O=[N+]([O-])c1cccc(-c2cn3nc(-c4ccccc4)c(-c4ccccc4)nc3n2)c1,14.0,1.2,71.9*,-44.3*,115.8,-1.4
CCn1c(N2CCN(C(=S)NCC(C)C)CC2)nc2ccccc21,4.0,0.8,-6.6,0.3,417.8,-1.0
CCOC(=O)c1c2ccc(OCC(=O)NN)cc2n2ccccc12,2.0,0.3,25.8,-7.5,360.1,-6.4
O=C1Nc2ccc3sc4ccccc4c3c2C1=O,0.0,.,57.8*,2.1,124.9,.
COC(=O)c1c(C(=O)OC)c2ccccn2c1C(=O)c1ccc([N+](=O)[O-])cc1,0.0,-2.7,.,0.4,597.1,-2.6
CSC1=NSC2=NC(=O)/C(=C/c3coc4ccc(O)cc4c3=O)C(=N)N12,7.0,22.2,62.8*,?,313.9,-155.9
O=S(=O)(Nc1ccccc1)c1ccc(-c2cnc(C3CC3)o2)cc1,1.0,-0.7,.,2.8,397.9,-3.5
CC[C@]12c3[nH]c4ccccc4c3CCN1C(=O)C(CC(=O)NCC13CC4CC(CC(C4)C1)C3)C[C@@H]2C(=O)N1CCN(C(=O)C2CC2)CC1 (stereo partly specified),2.0,-1.8,.,.,i,-3.7
COC(=O)c1ccc(C2c3[nH]c4ccccc4c3C[C@H]3C(=O)N(C4CCN(Cc5ccccc5)CC4)CC(=O)N23)cc1 (stereo partly specified),0.0,-1.1,.,3.8,273.6,-4.7
CCc1c(C)nc(SCC(=O)Nc2ccc(Br)cc2)[nH]c1=O,1.0,0.5,-14.6,-2.5,571.7,4.9
COc1ccc(CN2CCN(CC=C(C)C)C(CCO)C2)cc1Cn1cncn1 (stereo unspecified),1.0,-0.7,1.9,4.4,355.7,-2.9
CCOC(=O)c1cc(-c2ccc(/C=C3/C(=O)NC(=O)C(C#N)=C3C)o2)ccc1Cl,0.0,24.7,106.0*,-5.9,i,-2.4
O=[N+]([O-])c1ccc(-c2cn(-c3ccc(Cl)cc3)c(=S)[nH]2)cc1,0.0,0.2,53.9*,2.1,420.5,-8.3
Cc1ccc(-c2nc(C)sc2CC(=O)NCc2ccco2)cc1,.,3.3,-1.4,2.8,.,-12.8
NS(=O)(=O)c1ccc(NC(=O)c2ccc(-c3ccccc3)cc2)cc1,.,-1.0,62.1*,.,.,-4.8
Oc1ccc(C2C=C(c3ccc(F)cc3)Nc3ncnn32)cc1 (stereo unspecified),.,1.3,17.2,-8.7,.,-4.7
CCOC(=O)C1=C2NC(=O)c3ccccc3N2C(=O)C1,2.0,7.6,-8.4,-31.2*,302.3,2.3
O=C(OCCN1C(=O)c2cccc3c(N4CCOCC4)ccc(c23)C1=O)c1ccc(Cl)cc1,0.0,38.6,123.2*,?,256.3,4.3
CCOC(=O)C(=O)Cc1cccnn1,.,72.0*,.,.,.,2.4
CCCCN(C)C(=O)CCC(=O)NNc1nc2ccccc2c2nc(C)nn12,1.0,-3.0,4.8,-31.9*,109.0,-4.8
COc1cc(C2CC(C(F)(F)F)n3ncc(C(=O)O)c3N2)cc(OC)c1OC (stereo unspecified),1.0,-0.1,173.2*,1.3,395.1,-1.7
O=[N+]([O-])c1ccc2nc(SCc3cn4ccccc4n3)[nH]c2c1,0.0,1.3,9.4,-3.0,i,3.4
COCCN=c1scc(-c2ccco2)n1/N=C/c1ccc(O)c(O)c1O,12.0,9.3,73.6*,.,290.0,1.0
CCn1nc(C(=O)NCCc2ccc3c(c2)OCCO3)c2ccccc2c1=O,2.0,0.6,.,.,46.8*,3.8
CCOc1cc(/C=C2\SC(=Nc3ccc(CC)cc3)NC2=O)ccc1OCC(=O)O,11.0,2.7,.,-43.6*,307.0,-2.1
Cc1[nH]n(C2=NCCS2)c(=O)c1N=Nc1ccccc1,0.0,1.4,12.7,-6.4,177.7,2.7
Nc1cccc2c(O)cc(S(=O)(=O)O)cc12,.,117.1*,.,.,.,?
CC(C)c1ccc(NC(=S)NCc2cccs2)cc1,0.0,1.0,-5.8,0.8,480.9,-1.2
CCCc1nnc(SCC(=O)N2CCOCC2)n1CC1CCCO1 (stereo unspecified),3.0,1.3,-12.7,-0.4,371.3,0.3
Cc1ccnc(N2C(=O)c3cccc4c([N+](=O)[O-])ccc(c34)C2=O)c1,0.0,1.1,66.8*,-21.2,403.8,-3.7
